{
  "source": "ChEMBL document CHEMBL3785059",
  "about": "“LC-MS-Guided Isolation of Penicilfuranone A: A New Antifibrotic Furancarboxylic Acid from the Plant Endophytic Fungus Penicillium sp. sh18” (J Nat Prod, 2016)",
  "key": {"LX2 [1]": {"tested_on": "LX2", "assay": "Inhibition of TGF-beta-induced CTGF expression in human LX2 cells after 48 hrs by Western blot analysis", "assay_type": "functional, cell-based"}, "[2]": {"target": "T1, Mothers against decapentaplegic homolog 2/homolog 3 (Rattus norvegicus) (UniProt O70436+P84025)", "T1 sequence (O70436 whole entry, looked up)": "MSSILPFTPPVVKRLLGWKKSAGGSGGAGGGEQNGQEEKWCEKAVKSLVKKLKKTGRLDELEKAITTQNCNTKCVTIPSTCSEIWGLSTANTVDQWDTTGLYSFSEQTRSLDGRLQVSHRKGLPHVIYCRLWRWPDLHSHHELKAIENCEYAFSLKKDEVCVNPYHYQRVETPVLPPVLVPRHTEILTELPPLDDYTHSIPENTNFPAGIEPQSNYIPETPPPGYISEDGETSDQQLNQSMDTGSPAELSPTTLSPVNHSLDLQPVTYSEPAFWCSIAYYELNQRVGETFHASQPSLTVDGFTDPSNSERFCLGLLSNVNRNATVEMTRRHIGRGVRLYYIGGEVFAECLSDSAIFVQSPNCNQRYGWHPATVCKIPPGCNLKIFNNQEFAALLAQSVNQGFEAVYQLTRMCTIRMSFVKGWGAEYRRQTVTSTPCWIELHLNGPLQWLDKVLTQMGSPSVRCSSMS", "T1 sequence (P84025 whole entry, looked up)": "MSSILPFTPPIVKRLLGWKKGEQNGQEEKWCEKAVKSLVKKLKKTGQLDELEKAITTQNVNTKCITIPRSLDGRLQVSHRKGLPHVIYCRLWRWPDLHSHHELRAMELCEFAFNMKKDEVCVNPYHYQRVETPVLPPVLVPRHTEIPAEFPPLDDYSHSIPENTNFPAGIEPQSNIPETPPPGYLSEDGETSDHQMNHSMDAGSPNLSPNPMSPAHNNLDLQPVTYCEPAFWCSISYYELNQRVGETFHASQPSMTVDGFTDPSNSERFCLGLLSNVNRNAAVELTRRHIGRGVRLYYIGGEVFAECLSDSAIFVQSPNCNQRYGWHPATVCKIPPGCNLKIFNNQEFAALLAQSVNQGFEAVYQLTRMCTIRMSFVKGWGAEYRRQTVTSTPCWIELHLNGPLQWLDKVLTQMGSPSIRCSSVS", "assay": "Inhibition of TGF-beta1-induced Smad2/3 phosphorylation in rat HSC-T6 cells after 1 hr by Western blot analysis", "assay_type": "cell-based", "how_it_was_run": "(§1)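 Serum-starved cells (24 h, no FBS) preincubated 2 h with compound at 1, 2 or 4 μM, DMSO or 10 μM SB431542. Then exposed to TGF-β1 at 10 ng/mL final for 1 h. Lysates (30 μg) immunoblotted for phospho-Smad2/3 and Smad7; membranes reprobed for total Smad2/3 and β-actin for loading.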"}, "HSC-T6 [3]": {"tested_on": "HSC-T6", "assay": "Inhibition of TGF-beta-induced type-1 collagen expression in rat HSC-T6 cells after 48 hrs by Western blot analysis", "assay_type": "functional, cell-based", "how_it_was_run": "(§2)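 Cells at 70% confluence serum-starved 24 h (passages 18–25). Preincubated 2 h with compound (1, 2 or 4 μM), DMSO vehicle or 10 μM SB431542, then 10 ng/mL human recombinant TGF-β1 added without wash for 48 h. Whole-cell lysates (30 μg protein) run on SDS-PAGE and immunoblotted with β-actin as loading control.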"}, "HSC-T6 [4]": {"tested_on": "HSC-T6", "assay": "Inhibition of TGF-beta-induced alpha-SMA expression in rat HSC-T6 cells at 1 to 4 uM after 48 hrs by Western blot analysis", "assay_type": "functional, cell-based", "how_it_was_run": "as §2"}, "LX2 [5]": {"tested_on": "LX2", "assay": "Inhibition of TGF-beta1-induced decrease of Smad7 expression in human LX2 cells after 1 hr by Western blot analysis", "assay_type": "functional, cell-based", "how_it_was_run": "as §1"}, "[6]": {"assay": "Cytotoxicity against rat HSC-T6 cells at up to 4 uM after 48 hrs by MTT assay", "assay_type": "cell-based", "conditions": "hsc-t6, 48 h", "how_it_was_run": "(§3)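 MTT (5 mg/mL stock) added for 4 h at 37 °C. Formazan dissolved in DMSO, OD read at 570 nm. Viability given as % of control; mean ± SEM of three independent experiments.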"}, "HSC-T6 [7]": {"tested_on": "HSC-T6", "assay": "Inhibition of TGF-beta1-induced decrease of Smad7 expression in rat HSC-T6 cells after 1 hr by Western blot analysis", "assay_type": "functional, cell-based", "how_it_was_run": "as §1"}, "[8]": {"assay": "Cytotoxicity against human L02 cells at up to 4 uM after 48 hrs by MTT assay", "assay_type": "cell-based", "conditions": "l02, 48 h", "how_it_was_run": "as §3"}, "LX2 [9]": {"tested_on": "LX2", "assay": "Effect on Smad2/3 expression in human LX2 cells at 1 to 4 uM after 1 hr by Western blot analysis", "assay_type": "functional, cell-based", "how_it_was_run": "as §1"}, "[10]": {"assay": "Cytotoxicity against human LX2 cells at up to 4 uM after 48 hrs by MTT assay", "assay_type": "cell-based", "conditions": "lx2, 48 h", "how_it_was_run": "as §3"}, "LX2 [11]": {"tested_on": "LX2", "assay": "Inhibition of TGF-beta-induced vimentin expression in human LX2 cells at 1 to 4 uM after 48 hrs by Western blot analysis", "assay_type": "functional, cell-based", "how_it_was_run": "as §2"}, "HSC-T6 [12]": {"tested_on": "HSC-T6", "assay": "Effect on Smad2/3 expression in rat HSC-T6 cells at 1 to 4 uM after 1 hr by Western blot analysis", "assay_type": "functional, cell-based", "how_it_was_run": "as §1"}, "[13]": {"target": "T2, Mothers against decapentaplegic homolog 2/homolog 3 (Homo sapiens) (UniProt P84022+Q15796)", "T2 sequence (P84022 whole entry, looked up)": "as the sequence (P84025 whole entry, looked up) above", "T2 sequence (Q15796 whole entry, looked up)": "as the sequence (O70436 whole entry, looked up) above, with A90P, V93I, S154N counted along it", "assay": "Inhibition of TGF-beta1-induced Smad2/3 phosphorylation in human LX-2 cells after 1 hr by Western blot analysis", "assay_type": "cell-based", "how_it_was_run": "as §1"}, "HSC-T6 [14]": {"tested_on": "HSC-T6", "assay": "Inhibition of TGF-beta-induced CTGF expression in rat HSC-T6 cells after 48 hrs by Western blot analysis", "assay_type": "functional, cell-based"}, "HSC-T6 [15]": {"tested_on": "HSC-T6", "assay": "Inhibition of TGF-beta-induced vimentin expression in rat HSC-T6 cells at 1 to 4 uM after 48 hrs by Western blot analysis", "assay_type": "functional, cell-based", "how_it_was_run": "as §2"}, "LX2 [16]": {"tested_on": "LX2", "assay": "Inhibition of TGF-beta-induced alpha-SMA expression in human LX2 cells at 1 to 4 uM after 48 hrs by Western blot analysis", "assay_type": "functional, cell-based", "how_it_was_run": "as §2"}, "LX2 [17]": {"tested_on": "LX2", "assay": "Inhibition of TGF-beta-induced type-1 collagen expression in human LX2 cells after 48 hrs by Western blot analysis", "assay_type": "functional, cell-based", "how_it_was_run": "as §2"}, "[18]": {"target": "T2, Mothers against decapentaplegic homolog 2/homolog 3 (Homo sapiens)", "assay": "Inhibition of TGF-beta1-induced Smad2/3 phosphorylation in human LX2 cells at 10 uM after 1 hr by Western blot analysis", "assay_type": "cell-based", "how_it_was_run": "(§4)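 HSC-T6 (rat; RPMI 1640) or LX-2 (human; DMEM) cells with 10% FBS, passages 18-25, were grown to 70% confluence and serum-starved 24 h. They were preincubated 2 h with test agent or DMSO, then exposed to TGF-β1 at a final 10 ng/mL for 1 h. Blots of 30 μg lysate were probed for phospho-Smad2/3 and Smad7, then reprobed for total Smad2/3 and β-actin.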"}, "LX2 [19]": {"tested_on": "LX2", "assay": "Inhibition of TGF-beta-induced vimentin expression in human LX2 cells at 10 uM after 48 hrs by Western blot analysis", "assay_type": "functional, cell-based", "how_it_was_run": "(§5)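 Rat HSC-T6 (RPMI 1640) or human LX-2 (DMEM) cells, passages 18-25, at 70% confluence were serum-deprived for 24 h. After 2 h pretreatment with agent or DMSO vehicle, TGF-β1 was added without washing at a final 10 ng/mL for 48 h. Whole-cell lysates (30 μg) were blotted for vimentin, with β-actin as the loading control.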"}, "[20]": {"target": "T1, Mothers against decapentaplegic homolog 2/homolog 3 (Rattus norvegicus)", "assay": "Inhibition of TGF-beta1-induced Smad2/3 phosphorylation in rat HSC-T6 cells at 10 uM after 1 hr by Western blot analysis", "assay_type": "cell-based", "how_it_was_run": "as §4"}, "HSC-T6 [21]": {"tested_on": "HSC-T6", "assay": "Effect on Smad2/3 expression in rat HSC-T6 cells at 10 uM after 1 hr by Western blot analysis", "assay_type": "functional, cell-based", "how_it_was_run": "as §4"}, "HSC-T6 [22]": {"tested_on": "HSC-T6", "assay": "Inhibition of TGF-beta1-induced decrease of Smad7 expression in rat HSC-T6 cells at 10 uM after 1 hr by Western blot analysis", "assay_type": "functional, cell-based", "how_it_was_run": "as §4"}, "LX2 [23]": {"tested_on": "LX2", "assay": "Inhibition of TGF-beta1-induced decrease of Smad7 expression in human LX2 cells at 10 uM after 1 hr by Western blot analysis", "assay_type": "functional, cell-based", "how_it_was_run": "as §4"}, "HSC-T6 [24]": {"tested_on": "HSC-T6", "assay": "Inhibition of TGF-beta-induced vimentin expression in rat HSC-T6 cells at 10 uM after 48 hrs by Western blot analysis", "assay_type": "functional, cell-based", "how_it_was_run": "as §5"}, "LX2 [25]": {"tested_on": "LX2", "assay": "Effect on Smad2/3 expression in human LX2 cells at 10 uM after 1 hr by Western blot analysis", "assay_type": "functional, cell-based", "how_it_was_run": "as §4"}},
  "note": "Activity calls are given as the source filed them. The rule behind the calls is not given here.",
  "data": [
    {"smiles": "CC/C=C/C=C/[C@@]1(C)OC([C@H]2[C@@H](C)C(=O)c3cc(OC)c(O)c(O)c3[C@@]2(C)O)=C(C(=O)OC)C1=O", "values": [
      {"measurement": "inhibition", "setting": "LX2 [1]", "value": "Dose-dependent effect"},
      {"measurement": "inhibition", "setting": "[2]", "value": "Dose-dependent effect"},
      {"measurement": "inhibition", "setting": "HSC-T6 [3]", "value": "Dose-dependent effect"},
      {"measurement": "inhibition", "setting": "HSC-T6 [4]", "value": "Active"},
      {"measurement": "inhibition", "setting": "LX2 [5]", "value": "Dose-dependent effect"},
      {"measurement": "Activity", "setting": "[6]", "value": "Non-toxic"},
      {"measurement": "inhibition", "setting": "HSC-T6 [7]", "value": "Dose-dependent effect"},
      {"measurement": "Activity", "setting": "[8]", "value": "Non-toxic"},
      {"measurement": "Activity", "setting": "LX2 [9]", "value": "inactive"},
      {"measurement": "Activity", "setting": "[10]", "value": "Non-toxic"},
      {"measurement": "inhibition", "setting": "LX2 [11]", "value": "Active"},
      {"measurement": "Activity", "setting": "HSC-T6 [12]", "value": "inactive"},
      {"measurement": "inhibition", "setting": "[13]", "value": "Dose-dependent effect"},
      {"measurement": "inhibition", "setting": "HSC-T6 [14]", "value": "Dose-dependent effect"},
      {"measurement": "inhibition", "setting": "HSC-T6 [15]", "value": "Active"},
      {"measurement": "inhibition", "setting": "LX2 [16]", "value": "Active"},
      {"measurement": "inhibition", "setting": "LX2 [17]", "value": "Dose-dependent effect"}
    ]},
    {"smiles": "NC(=O)c1ccc(-c2nc(-c3ccccn3)c(-c3ccc4c(c3)OCO4)[nH]2)cc1", "values": [
      {"measurement": "inhibition", "setting": "[18]", "value": "Dose-dependent effect"},
      {"measurement": "inhibition", "setting": "LX2 [19]", "value": "Active"},
      {"measurement": "inhibition", "setting": "[20]", "value": "Dose-dependent effect"},
      {"measurement": "Activity", "setting": "HSC-T6 [21]", "value": "inactive"},
      {"measurement": "inhibition", "setting": "HSC-T6 [22]", "value": "Dose-dependent effect"},
      {"measurement": "inhibition", "setting": "LX2 [23]", "value": "Dose-dependent effect"},
      {"measurement": "inhibition", "setting": "HSC-T6 [24]", "value": "Active"},
      {"measurement": "Activity", "setting": "LX2 [25]", "value": "inactive"}
    ]}
  ]
}
